According to PMC11164251 (International journal of biological macromolecules, 2023):
Read-outs that look alike come from different tables or passages of the source. Peptide text beside a SMILES is read from it.

Legend:
HsTFIIS LW domain [1] = test: ITC of HsLeo1 peptides with the HsTFIIS LW domain; assay type: binding, Homo sapiens; details: HsTFIIS LW domain mutant printed as W339A
Method in brief: (§1)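 Recombinant N-His-tagged LW domain (wild type or point mutant), expressed in E. coli BL21 (DE3) (0.5 mM IPTG, 16 °C, 20 h) and purified by Ni-NTA, gel filtration and ion exchange. ITC: 50 uM protein in cell, 1mM synthetic Leo1 peptides in syringe, 16 × 2 μl injections at 120 s intervals. Buffer: 25 mM Tris, 200 mM NaCl, 1 mM EDTA, 1 % glycerol, pH 7.4, 25 °C. Peptide-into-buffer heat of dilution subtracted.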

HsTFIIS LW domain [2] = target: HsTFIIS LW domain (Homo sapiens, UniProt P23193); test: ITC of HsLeo1 peptides with the HsTFIIS LW domain; assay type: binding; details: pH 7.4, 25 °C
Method in brief: as §1

HsTFIIS LW domain [3] = target: HsTFIIS LW domain (Homo sapiens, UniProt P23193, L41A); test: ITC of HsLeo1 peptides with the HsTFIIS LW domain; assay type: binding; details: HsTFIIS1–96 LW mutant L41A, pH 7.4, 200 mM NaCl, 25 °C
Method in brief: as §1

HsTFIIS LW domain [4] = target: HsTFIIS LW domain (Homo sapiens, UniProt P23193, K67A); test: ITC of HsLeo1 peptides with the HsTFIIS LW domain; assay type: binding; details: HsTFIIS1–96 LW mutant K67A, pH 7.4, 200 mM NaCl, 25 °C
Method in brief: as §1

HsTFIIS LW domain [5] = target: HsTFIIS LW domain (Homo sapiens, UniProt P23193, I70A); test: ITC of HsLeo1 peptides with the HsTFIIS LW domain; assay type: binding; details: HsTFIIS1–96 LW mutant I70A, pH 7.4, 200 mM NaCl, 25 °C
Method in brief: as §1

HsTFIIS LW domain [6] = target: HsTFIIS LW domain (Homo sapiens, UniProt P23193, W73A); test: ITC of HsLeo1 peptides with the HsTFIIS LW domain; assay type: binding; details: HsTFIIS1–96 LW mutant W73A, pH 7.4, 200 mM NaCl, 25 °C
Method in brief: as §1

[7] = target: TbTFIIS2–2 LW domain (residue 251–359) F340A (T. brucei); test: ITC
[8] = target: TbTFIIS2–2 LW domain (residue 251–359) L336A (T. brucei); test: ITC
ScTFIIS LW domain [9] = target: ScTFIIS LW domain (Saccharomyces cerevisiae, UniProt P07273, I69A); assay type: binding; details: ScTFIIS1–81 LW mutant I69A, pH 7.4, 25 °C
ScTFIIS LW domain [10] = target: ScTFIIS LW domain (Saccharomyces cerevisiae, UniProt P07273, K66A); assay type: binding; details: ScTFIIS1–81 LW mutant K66A, pH 7.4, 25 °C
ScTFIIS LW domain [11] = target: ScTFIIS LW domain (Saccharomyces cerevisiae, UniProt P07273, W72A); assay type: binding; details: ScTFIIS1–81 LW mutant W72A; ITC, pH 7.4, 200 mM NaCl, 25 °C
ScTFIIS LW domain [12] = target: ScTFIIS LW domain (Saccharomyces cerevisiae, UniProt P07273, L41A); assay type: binding; details: ScTFIIS1–81 LW mutant L41A, pH 7.4, 25 °C
ScTFIIS LW domain [13] = target: ScTFIIS LW domain (Saccharomyces cerevisiae, UniProt P07273); assay type: binding
[14] = target: HsTFIIS LW domain (residue 1–96), wild type (H. sapiens, UniProt P23193 1-96); test: ITC
[15] = target: HsTFIIS LW domain (residue 1–96) K67A (H. sapiens, UniProt P23193 1-96, K67A); test: ITC
[16] = target: HsTFIIS LW domain without the C-terminus (residue 1–78) (H. sapiens, UniProt P23193 1-78); test: ITC
[17] = target: T1, ScTFIIS LW domain (residue 1–81) I69A (S. cerevisiae, UniProt P07273 1-81, I69A); test: ITC
T1 sequence (looked up): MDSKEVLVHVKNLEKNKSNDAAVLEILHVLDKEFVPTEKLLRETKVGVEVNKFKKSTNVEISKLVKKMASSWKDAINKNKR

[18] = target: T2, ScTFIIS LW domain (residue 1–81) K66A (S. cerevisiae, UniProt P07273 1-81, K66A); test: ITC
T2 sequence (looked up): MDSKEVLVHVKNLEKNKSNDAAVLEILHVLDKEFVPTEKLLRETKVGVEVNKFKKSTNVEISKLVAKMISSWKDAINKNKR

[19] = target: T3, ScTFIIS LW domain, longer version (residue 1–93) (S. cerevisiae, UniProt P07273 1-93); test: ITC
T3 sequence (looked up): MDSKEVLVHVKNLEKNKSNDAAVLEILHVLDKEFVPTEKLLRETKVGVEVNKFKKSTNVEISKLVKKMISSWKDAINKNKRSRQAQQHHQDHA

[20] = target: T4, ScTFIIS LW domain (residue 1–81) L41A (S. cerevisiae, UniProt P07273 1-81, L41A); test: ITC
T4 sequence (looked up): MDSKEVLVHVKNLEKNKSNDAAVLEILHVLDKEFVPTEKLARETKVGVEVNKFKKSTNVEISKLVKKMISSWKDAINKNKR

[21] = target: T5, ScTFIIS LW domain (residue 1–81), wild type (S. cerevisiae, UniProt P07273 1-81); test: ITC
T5 sequence (looked up): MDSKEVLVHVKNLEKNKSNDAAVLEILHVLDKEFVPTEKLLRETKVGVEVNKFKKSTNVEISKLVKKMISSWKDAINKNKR

## CC(C)C[C@H](NC(=O)[C@H](CCC(=O)O)NC(=O)[C@H](CCCCN)NC(=O)[C@H](CC(N)=O)NC(=O)[C@H](CO)NC(=O)[C@@H]1CCCN1C(=O)[C@@H](N)CCC(N)=O)C(=O)N[C@@H](Cc1ccccc1)C(=O)NCC(=O)N[C@@H](CC(=O)O)C(=O)N[C@@H](CC(=O)O)C(=O)N[C@@H](CO)C(=O)N[C@@H](CCC(=O)O)C(=O)N[C@@H](CC(=O)O)C(=O)N[C@@H](CCC(=O)O)C(=O)NCC(=O)O [HsLeo1_55–70] (H-QPSNKELFGDDSEDEG-OH; N-terminus and C-terminus assumed)
HsTFIIS LW domain [1]
  binding (ITC), result in words: abolishes the interactions
HsTFIIS LW domain [2]; HsTFIIS1–78 LW
  N (ITC binding stoichiometry): 1.00
HsTFIIS LW domain [2]; wild type HsTFIIS1–96 LW
  N (ITC binding stoichiometry): 0.96
HsTFIIS LW domain [3]
  Kd: no binding
HsTFIIS LW domain [4]
  Kd: weak binding
HsTFIIS LW domain [5]
  Kd: no binding
HsTFIIS LW domain [6]
  Kd: no binding

## TbLeo1 peptide (residue 71–86) containing the LFG motif
[7]
  Kd: 9.33 µM
[8]
  Kd: 1.11 µM

## CC(C)C[C@H](NC(=O)[C@H](CCC(=O)O)NC(=O)[C@H](C)NC(=O)[C@H](CC(=O)O)NC(=O)[C@H](CCC(=O)O)NC(=O)[C@@H](N)CCC(=O)O)C(=O)N[C@@H](CC(=O)O)C(=O)N[C@@H](CC(=O)O)C(=O)N[C@@H](CC(C)C)C(=O)N[C@@H](Cc1ccccc1)C(=O)NCC(=O)N[C@@H](CC(=O)O)C(=O)N[C@@H](CC(=O)O)C(=O)N[C@@H](CC(N)=O)C(=O)N[C@@H](CC(=O)O)C(=O)O [ScLeo1_54–68] (H-EEDAELDDLFGDDND-OH; N-terminus and C-terminus assumed)
ScTFIIS LW domain [9]
  N (ITC binding stoichiometry): 0.99
ScTFIIS LW domain [10]
  N (ITC binding stoichiometry): 0.95
ScTFIIS LW domain [11]
  Kd: weak binding
ScTFIIS LW domain [12]
  N (ITC binding stoichiometry): 1.03
ScTFIIS LW domain [13]; ScTFIIS LW1–93, pH 7.4, 25 °C
  N (ITC binding stoichiometry): 1.04
ScTFIIS LW domain [13]; wild type ScTFIIS1–81 LW, pH 7.4, 25 °C
  N (ITC binding stoichiometry): 1.00

## ADMEDLFGSDADSEA (peptide, UniProt Q8WVC0 2-16, looked up) [HsLeo1 peptide (residue 2–16) containing an LFG motif]
[14]
  stoichiometry N: 1
[15]
  stoichiometry N: 1
[16]
  stoichiometry N: 1

## EEDAELDDLFGDDND (peptide, UniProt P38439 54-68, looked up) [ScLeo1 peptide (residue 54–68) containing the LFG motif]
[17]
  Kd: 44 µM
  stoichiometry N: 0.99
[18]
  Kd: 5.1 µM
  stoichiometry N: 0.95
[19]
  Kd: 1.39 µM
  stoichiometry N: 1.04
[20]
  Kd: 37 µM
  stoichiometry N: 1.03
[21]
  Kd: 3.3 µM
  stoichiometry N: 1

## QPSNKELFGDDSEDEG (peptide, UniProt Q8WVC0 55-70, looked up) [HsLeo1 peptide (residue 55–70) containing an LFG motif]
[14]
  Kd: 44 µM
  stoichiometry N: 0.96
[16]
  Kd: 57.6 µM
  stoichiometry N: 1
